According to ChEMBL document CHEMBL1914378, “Synthesis and apoptosis inducing ability of new anilino substituted pyrimidine sulfonamides as potential anticancer agents” (Eur J Med Chem, 2011):
Where a name gives a salt, the structure may show the parent alone. Active and inactive are the calls of the source. The calls are words filed in the database; no cut-off is given here.

Assays:
[1] = tested on: MDA-MB-231; assay: Cytotoxicity against human MDA-MB-231 cells after 24 hrs by MTT assay; type: functional, cell-based; details: MDA-MB-231, 24 h
[2] = tested on: K562; assay: Cytotoxicity against human K562 cells after 24 hrs by MTT assay; type: functional, cell-based; details: K562, 24 h
[3] = tested on: MCF7; assay: Cytotoxicity against human MCF7 cells after 24 hrs by MTT assay; type: functional, cell-based; details: MCF7, 24 h
[4] = tested on: K562; assay: Inhibition of NF-kappaB p65 in human K562 cells assessed as decrease of S473 phosphorylated Akt1 level at 10 uM after 24 hrs by Western blot analysis; type: cell-based
How it was run: (§1)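 K562 cells treated 24 h with compound at 10 (micro)M; lysed in ice-cold RIPA with protease/phosphatase inhibitors, centrifuged 12,000 rpm 10 min, protein by Bradford. 30 µg per lane on 12% SDS-PAGE, PVDF transfer, blocked 2 h RT in TBST with 5% blocking powder. Primary antibody 4 °C overnight, HRP secondary 1:2000 1 h RT; chemiluminescence; β-actin loading control; untreated cells as control.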

[5] = tested on: K562; assay: Induction of apoptosis in human K562 cells assessed as DNA fragmentation at 10 uM after 24 hrs by TUNEL assay; type: functional, cell-based
How it was run: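 TUNEL on K562 cells after 24 h exposure at 10 (micro)M: TdT-mediated incorporation of fluorescein-dUTP at free 3'-OH ends of fragmented DNA, run per kit maker's protocol; green-stained cells scored as TUNEL-positive; untreated cells as staining control.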

[6] = tested on: K562; assay: Induction of apoptosis in human K562 cells assessed as upregulation of caspase3 protein expression at 10 uM after 24 hrs by Western blot analysis; type: functional, cell-based; how it was run: as §1
[7] = tested on: K562; assay: Cell cycle arrest in human K562 cells at G1 phase assessed as decrease in cyclin D1 protein level at 10 uM after 24 hrs by Western blot analysis relative to control; type: functional, cell-based; how it was run: as §1
[8] = tested on: K562; assay: Induction of apoptosis in human K562 cells assessed as effect on TNFR1 protein expression at 10 uM after 24 hrs by Western blot analysis; type: functional, cell-based
[9] = tested on: K562; assay: Induction of apoptosis in human K562 cells assessed as upregulation of caspase7 protein expression at 10 uM after 24 hrs by Western blot analysis; type: functional, cell-based; how it was run: as §1
[10] = tested on: K562; assay: Cell cycle arrest in human K562 cells at G1 phase assessed as decrease in CDK4 protein level at 10 uM after 24 hrs by Western blot analysis relative to control; type: functional, cell-based; how it was run: as §1
[11] = tested on: K562; assay: Inhibition of NF-kappaB p65 in human K562 cells assessed as down regulation of STAT3 protein level at 10 uM after 24 hrs by Western blot analysis; type: cell-based; how it was run: as §1
[12] = tested on: K562; assay: Antiproliferative activity against human K562 cells assessed as reduction in incorporation of BrdU into cellular DNA at 10 uM after 24 hrs; type: functional, cell-based
How it was run: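 K562 cells seeded 15,000/well, grown 24 h, then labelled with BrdU 5 h at RT, then exposed to compound at final 10 (micro)M for 24 h. Detection by anti-BrdU, HRP secondary (1:2000) 30 min, TMB substrate 30 min at room temperature; optical density read at 450 nm.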

[13] = tested on: K562; assay: Inhibition of NF-kappaB p65 in human K562 cells at 10 uM after 24 hrs by Western blot analysis; type: cell-based; how it was run: as §1
[14] = tested on: K562; assay: Antiproliferative activity against human K562 cells assessed as down regulation of c-myc protein expression at 10 uM after 24 hrs by Western blot analysis relative to control; type: functional, cell-based; how it was run: as §1

Structure (SMILES) | IC50 [1] [µM] | IC50 [2] [µM] | IC50 [3] [µM] | Activity [4] | Activity [5] | Activity [6] | Activity [7] | Activity [8] | Activity [9] | Activity [10] | Activity [11] | Activity [12] | Activity [13] | Activity [14]
COc1ccc(S(=O)(=O)Nc2ccc(C)c(Nc3nccc(-c4cc(OC)c(OC)c(OC)c4)n3)c2)cc1 | 6.86 | 9.12 | 12.3 | – | – | – | – | – | – | – | – | – | – | –
Cc1ccc(NS(=O)(=O)c2ccc3ccccc3c2)cc1Nc1nccc(-c2cccnc2)n1 | 8.31 | 9.89 | 12 | – | – | – | – | – | – | – | – | – | – | –
COc1ccc(S(=O)(=O)Nc2ccc(C)c(Nc3nccc(-c4cc(OC)c(OC)c(OC)c4)n3)c2)cc1OC | 7.48 | 8.57 | 11.6 | Active | Active | Active | Active | inactive | Active | Active | Active | Active | – | –
Cc1ccc(NC(=O)c2ccc(CN3CCN(C)CC3)cc2)cc1Nc1nccc(-c2cccnc2)n1 [IMATINIB MESYLATE] | 1.8 | 0.21 | 0.83 | – | – | – | – | – | – | – | – | – | – | –
Cc1ccc(NS(=O)(=O)c2cnc3ccccc3c2)cc1Nc1nccc(-c2cccnc2)n1 | 7.31 | 5.88 | 9.96 | Active | Active | Active | Active | inactive | Active | Active | Active | Active | inactive | –
COc1cc(-c2ccnc(Nc3cc(NS(=O)(=O)c4ccc(-c5ccccc5)cc4)ccc3C)n2)cc(OC)c1OC | 6.93 | 5.6 | 9.33 | Active | Active | Active | Active | inactive | Active | Active | Active | Active | Active | Active
COc1cc(-c2ccnc(Nc3cc(NS(=O)(=O)c4ccc5ccccc5c4)ccc3C)n2)cc(OC)c1OC | 7.55 | 9.81 | 11.6 | – | – | – | – | – | – | – | – | – | – | –
Cc1ccc(NS(=O)(=O)c2ccc(-c3ccccc3)cc2)cc1Nc1nccc(-c2cccnc2)n1 | 8 | 9.49 | 11.9 | – | – | – | – | – | – | – | – | – | – | –
Cc1ccc(NS(=O)(=O)c2ccc(Cl)cc2)cc1Nc1nccc(-c2cccnc2)n1 | 7.79 | 10.2 | 11.8 | – | – | – | – | – | – | – | – | – | – | –
